{"source": "ChEMBL document CHEMBL3272290", "about": "“Contragestational agents. 1. Steroidal O-aryloximes” (J Med Chem, 1977)", "data": [{"tested_on": "Rattus norvegicus", "assay": "Antifertility activity in Wistar rat assessed as inhibition of preimplantive gestation by measuring resorptions at 2.5 mg/kg, po administered in days 9 to 12 of pregnancy measured on day 21", "format": "functional", "parameters": "scale not given: the % may be the effect or the level left", "method_in_brief": "(§1)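 Groups of five pregnant female Wistar-derived rats dosed orally on days 9–12 of pregnancy, in sesame oil at 0.5 mL per 200 g body weight. Read-out was the percentage of resorptions.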", "units": {"Activity": "%"}, "values": [{"molecule": "C[C@]12CC/C(=N\\Oc3ccc([N+](=O)[O-])cc3)C[C@@H]1CC[C@@H]1[C@@H]2CC[C@]2(C)[C@@H](O)CC[C@@H]12", "Activity": 100}, {"molecule": "C[C@]12C[C@@H](Br)/C(=N\\Oc3ccc([N+](=O)[O-])cc3)C[C@@H]1CC[C@@H]1[C@@H]2CC[C@]2(C)C(=O)CC[C@@H]12", "Activity": 100}, {"molecule": "CC(=O)O[C@H]1CC[C@H]2[C@@H]3CC[C@H]4C/C(=N/Oc5ccc([N+](=O)[O-])cc5)[C@H](Br)C[C@]4(C)[C@H]3CC[C@]12C", "Activity": 100}]}, {"tested_on": "Rattus norvegicus", "assay": "Antifertility activity in Wistar rat assessed as inhibition of preimplantive gestation by measuring resorptions at 40 mg/kg, po administered in days 9 to 12 of pregnancy measured on day 21", "format": "functional", "parameters": "scale not given: the % may be the effect or the level left", "method_in_brief": "as §1", "units": {"Activity": "%"}, "values": [{"molecule": "C[C@]12CC/C(=N\\OCc3ccccc3)C[C@@H]1CC[C@@H]1[C@@H]2CC[C@]2(C)[C@@H](O)CC[C@@H]12", "Activity": 13.3}, {"molecule": "C[C@]12CC[C@H]3[C@@H](CCC4=C/C(=N/Oc5ccccc5)CC[C@@H]43)[C@@H]1CC[C@@H]2O", "Activity": 100}, {"molecule": "C[C@]12CC/C(=N\\Oc3ccc([N+](=O)[O-])cn3)C[C@@H]1CC[C@@H]1[C@@H]2CC[C@]2(C)[C@@H](O)CC[C@@H]12", "Activity": 6}, {"molecule": "C[C@]12CC/C(=N\\OCc3ccc(Br)c(O)c3)C[C@@H]1CC[C@@H]1[C@@H]2CC[C@]2(C)[C@@H](O)CC[C@@H]12", "Activity": 8.8}, {"molecule": "C[C@]12CC[C@H]3[C@@H](CCC4=C/C(=N/Oc5ccccn5)CC[C@@]43C)[C@@H]1CC[C@@H]2O", "Activity": 75.9}, {"molecule": "C[C@]12CC/C(=N\\Oc3ccc([N+](=O)[O-])cc3)C[C@@H]1CC[C@@H]1[C@@H]2CC[C@@]2(C)[C@H]1CC[C@]2(C)O", "Activity": 14.7}, {"molecule": "C#C[C@]1(O)CC[C@H]2[C@@H]3CCC4=C/C(=N/Oc5ccc([N+](=O)[O-])cc5)CC[C@@H]4[C@H]3CC[C@@]21C", "Activity": 25}, {"molecule": "C[C@@]12CCC[C@H]1[C@@H]1CC[C@H]3C/C(=N/Oc4ccc([N+](=O)[O-])cc4)CC[C@]3(C)[C@H]1CC2", "Activity": 0}, {"molecule": "C[C@]12CC/C(=N\\Oc3ccc([N+](=O)[O-])cc3)C[C@@H]1CC[C@@H]1[C@@H]2CC[C@@]2(C)[C@H]1CCC21SCCS1", "Activity": 4}, {"molecule": "C[C@]12CC/C(=N\\Oc3ccc([N+](=O)[O-])cc3)C[C@@H]1CC[C@@H]1[C@@H]2CC[C@]2(C)[C@@H](N)CC[C@@H]12", "Activity": 2}, {"molecule": "CC(=O)[C@H]1CC[C@H]2[C@@H]3CC[C@H]4C/C(=N/Oc5ccc([N+](=O)[O-])cc5)CC[C@]4(C)[C@H]3CC[C@]12C", "Activity": 4}, {"molecule": "C[C@]12CC[C@H]3[C@@H](CCC4=C/C(=N/Oc5ccc(C(F)(F)F)cc5)CC[C@@]43C)[C@@H]1CC[C@@H]2O", "Activity": 11.8}, {"molecule": "C[C@]12CC/C(=N\\Oc3ccc([N+](=O)[O-])cc3)C[C@H]1CC[C@@H]1[C@@H]2CC[C@]2(C)[C@@H](O)CC[C@@H]12", "Activity": 10.9}, {"molecule": "C[C@]12CC[C@H]3[C@@H](CCC4=C/C(=N/Oc5ccc([N+](=O)[O-])cc5)CC[C@@]43C)[C@@H]1CC[C@@H]2O", "Activity": 93.8}, {"molecule": "CC(=O)O[C@H]1CC[C@H]2[C@@H]3CC[C@H]4C/C(=N/Oc5ccc([N+](=O)[O-])cc5)C[C@H](C)[C@]4(C)[C@H]3CC[C@]12C", "Activity": 5.8}, {"molecule": "Cc1cc(O/N=C2\\CC[C@@]3(C)[C@@H](CC[C@@H]4[C@@H]3CC[C@]3(C)[C@@H](O)CC[C@@H]43)C2)ccc1[N+](=O)[O-]", "Activity": 13.1}, {"molecule": "CC(=O)O[C@H]1CC[C@H]2[C@@H]3CC[C@H]4C/C(=N/Oc5ccccc5[N+](=O)[O-])CC[C@]4(C)[C@H]3CC[C@]12C", "Activity": 4}, {"molecule": "C[C@]12CC/C(=N\\Oc3ccc([N+](=O)[O-])cc3Cl)C[C@@H]1CC[C@@H]1[C@@H]2CC[C@]2(C)[C@@H](O)CC[C@@H]12", "Activity": 5.8}, {"molecule": "C[C@]12CC/C(=N\\Oc3ccc(C(F)(F)F)cc3)C[C@@H]1CC[C@@H]1[C@@H]2CC[C@]2(C)[C@@H](O)CC[C@@H]12", "Activity": 4.8}, {"molecule": "C[C@]12CC[C@H]3[C@@H](CCC4=C/C(=N/Oc5ccccc5[N+](=O)[O-])CC[C@@H]43)[C@@H]1CC[C@@H]2O", "Activity": 11.9}, {"molecule": "C[C@]1(O)CC[C@H]2[C@@H]3CC[C@H]4C/C(=N/Oc5ccc([N+](=O)[O-])cc5[N+](=O)[O-])CC[C@@H]4[C@H]3CC[C@@]21C", "Activity": 9.5}, {"molecule": "C[C@]12CC/C(=N\\Oc3ccc([N+](=O)[O-])cc3)C[C@@H]1CC[C@@H]1[C@@H]2CC[C@]2(C)[C@@H](O[N+](=O)[O-])CC[C@@H]12", "Activity": 30.8}, {"molecule": "C[C@]12CC/C(=N\\Oc3ccc(C#N)cc3)C[C@@H]1CC[C@@H]1[C@@H]2CC[C@]2(C)[C@@H](O)CC[C@@H]12", "Activity": 12.9}, {"molecule": "C#C[C@]1(O)CC[C@H]2[C@@H]3CC[C@H]4C/C(=N/Oc5ccc([N+](=O)[O-])cc5)CC[C@]4(C)[C@H]3CC[C@@]21C", "Activity": 76.9}, {"molecule": "C[C@]12CC/C(=N\\Oc3ccccc3)C[C@@H]1CC[C@@H]1[C@@H]2CC[C@]2(C)[C@@H](O)CC[C@@H]12", "Activity": 1.9}, {"molecule": "C[C@]12CC/C(=N\\Oc3ccc([N+](=O)[O-])cc3[N+](=O)[O-])C[C@@H]1CC[C@@H]1[C@@H]2CC[C@]2(C)[C@@H](O)CC[C@@H]12", "Activity": 8.2}, {"molecule": "C[C@]12CC[C@H]3[C@@H](CC[C@H]4C/C(=N/Oc5ccc([N+](=O)[O-])cc5[N+](=O)[O-])CC[C@@H]43)[C@@H]1CC[C@@H]2O", "Activity": 16.4}, {"molecule": "C[C@]12CC/C(=N\\Oc3ccc([N+](=O)[O-])cc3[N+](=O)[O-])C[C@H]1CC[C@@H]1[C@@H]2CC[C@]2(C)[C@@H](O)CC[C@@H]12", "Activity": 5.4}, {"molecule": "CC(=O)O[C@H]1CC[C@H]2[C@@H]3CC[C@H]4C/C(=N/Sc5ccc([N+](=O)[O-])cc5)CC[C@]4(C)[C@H]3CC[C@]12C", "Activity": 7.5}, {"molecule": "Cc1cc([N+](=O)[O-])ccc1O/N=C1\\CC[C@@]2(C)[C@@H](CC[C@@H]3[C@@H]2CC[C@]2(C)[C@@H](O)CC[C@@H]32)C1", "Activity": 5.7}, {"molecule": "C[C@]12CC[C@H]3[C@@H](CC[C@H]4C/C(=N/Oc5ccc([N+](=O)[O-])cc5)CC[C@@H]43)[C@@H]1CC[C@@H]2O", "Activity": 9.8}, {"molecule": "CC(=O)O[C@H]1CC[C@H]2[C@@H]3CCC4C/C(=N/Oc5ccc([N+](=O)[O-])cc5)C=C[C@]4(C)[C@H]3CC[C@]12C", "note": "(some centres undefined)", "Activity": 2}, {"molecule": "CC(=O)O[C@H]1CC[C@H]2[C@@H]3CC[C@H]4CC(=O)CC[C@]4(C)[C@H]3CC[C@]12C", "Activity": 5}, {"molecule": "CC(=O)O[C@H]1CC[C@H]2[C@@H]3CC[C@H]4C/C(=N/Nc5ccc([N+](=O)[O-])cc5)CC[C@]4(C)[C@H]3CC[C@]12C", "Activity": 7.7}, {"molecule": "C[C@]12CC/C(=N\\Oc3ccccn3)C[C@@H]1CC[C@@H]1[C@@H]2CC[C@]2(C)[C@@H](O)CC[C@@H]12", "Activity": 0}, {"molecule": "C[C@]12CC/C(=N\\Oc3ccccc3)C[C@H]1CC[C@@H]1[C@@H]2CC[C@]2(C)[C@@H](O)CC[C@@H]12", "Activity": 11.9}]}]}
